The record followed here is ChEMBL document CHEMBL1145497, “A novel Giardia lamblia nitroreductase, GlNR1, interacts with nitazoxanide and other thiazolides” (Antimicrob Agents Chemother, 2007).

The test system of assay [1] is Giardia duodenalis. As to the kind of experiment: Inhibition of Giardia lamblia recombinant nitroreductase 1 (EAA43030.1) expressed in Escherichia coli at 5 uM. A digest of the protocol: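 Six-His-tagged recombinant enzyme expressed in E. coli (1 mM IPTG, 3.5 h) and Ni-column purified. Photometric NADH-oxidation assay in 50 mM Tris-Cl pH 7.0 with 25 μM dinitrotoluene substrate, 0.15 mM NADH final, and inhibitors at 5 μM against a DMSO control. After 5 min preincubation, A340 was read over 0–20 min. Activity came from the linear slope as μkat/g protein; triplicate, mean ± SE.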

Assay [2] deals with Giardia intestinalis. As to the kind of experiment: Growth inhibition of Giardia lamblia. It is filed as functional, organism-based. To be noted: Giardia duodenalis.
In assay [3] the test system is Giardia intestinalis. In words: Reduction of ACT1 expression level in Giardia lamblia trophozoites at 25 uM after 3 hrs by RT-PCR assay. To be noted: Giardia duodenalis. It is filed as functional, organism-based. A digest of the protocol:
(§1)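 G. lamblia WB clone C6 trophozoites grown anaerobically in modified TYI-S-33 to near confluence, exposed to compound at 25 μM (DMSO control) for 3 h, then harvested. RNA extracted with DNase I digestion; transcript levels of GlNR1, GlGDH1 and GlACT1 quantified by real-time RT-PCR.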

Assay [4] concerns Giardia intestinalis. As to the kind of experiment: Reduction of nitroreductase 1 expression level in Giardia lamblia trophozoites at 25 uM after 3 hrs by RT-PCR assay. To be noted: Giardia duodenalis. It is filed as functional, organism-based. A digest of the protocol: as §1
For assay [5], the system named is Giardia intestinalis. As to the kind of experiment: Reduction of GDH expression level in Giardia lamblia trophozoites at 25 uM after 3 hrs by RT-PCR assay. The class given is functional, organism-based. To be noted: Giardia duodenalis. Summed up:
as §1

The nature of assay [6]: Inhibition of Giardia lamblia recombinant nitroreductase 1 (EAA43030.1) expressed in Escherichia coli. More on the design: species or system Giardia duodenalis. A digest of the protocol:
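His6-tagged recombinant GlNR1 from IPTG-induced E. coli, Ni-column purified. Photometric NADH oxidation assay in 50 mM Tris-Cl pH 7.0 with dinitrotoluene substrate, 0.15 mM NADH final, 5 min preincubation, A340 read over 0–20 min.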

The source made the active and inactive calls. The rule behind the calls is not given here. Some results are limits rather than exact numbers.

As to `Cc1ncc([N+](=O)[O-])n1CCO`, the result in assay [1] was inactive.
A word on the inhibition: it is the percentage by which the read-out fell short of the control. Turning to `COc1cccc(C(=O)Nc2ncc([N+](=O)[O-])s2)c1O`, the outcome in assay [2] was Active. Further, the inhibition in assay [1] is greater than 75%.
As to `O=C(Nc1ncc([N+](=O)[O-])s1)c1ccccc1O`, the result in assay [2] was Active. In addition, the inhibition in assay [1] is greater than 75%.
`CC(=O)Oc1c(C)cccc1C(=O)Nc1ncc([N+](=O)[O-])s1`: the outcome in assay [2] was Active. In addition, the inhibition in assay [1] is greater than 75%.
What is called Ki is a dissociation constant, usually derived from enzyme kinetics or from competition with a known ligand. Take `CC(=O)Oc1ccccc1C(=O)Nc1ncc([N+](=O)[O-])s1` [NITAZOXANIDE]: the outcome in assay [3], in assay [4], in assay [5] and in assay [2] was Active. The Ki in assay [6] was found to be 300 nM. The inhibition in assay [1] is greater than 75%.
